Data as given in ChEMBL document CHEMBL4651341, “The discovery of a novel series of compounds with single-dose efficacy against juvenile and adult Schistosoma species” (PLoS Negl Trop Dis, 2021).
Converted amounts (≈) assume the structure as drawn.

Legend:
[1] = test system: Schistosoma mansoni; assay: Concentration required to kill 50% of 42 day old worms 5 days after drug treatment.; type: functional, organism-based; conditions: Puerto Rican, 120 h
Summary of the method: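 Adult S. mansoni were perfused from CD1 mice 6 weeks post-infection and washed. They were cultured 3 pairs per well in 1 mL DMEM with 2 mM glutamine, penicillin/streptomycin and 10% FCS […] at 37 °C, 5% CO2. Viability of individual worms was scored on day 5 (120 h).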

[2] = test system: Schistosoma mansoni; assay: Concentration required to kill 50% of 21 day old worms 5 days after drug treatment.; type: functional, organism-based; conditions: Puerto Rican, 120 h
Summary of the method: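 Juvenile S. mansoni (Puerto Rican strain) were perfused from CD1 mice 3 weeks post-infection and washed. They were cultured 6–8 per well in 200 µL DMEM with 2 mM glutamine, penicillin/streptomycin and 10% FCS at 37 °C, 5% CO2. Viability of individual worms was scored on day 5 after dosing (120 h).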

[3] = Concentration required to kill 50% MRC-5 cells as detected by Alamar blue staining; type: toxicity, cell-based, MRC5; conditions: homo sapiens, read-out: TC50 (the source's name)
[4] = Solubility at 25 degC of compound (diluted from DMSO) in PBS at pH 7.4 determined after 24h (1h sonication, 22h shaking, 1h sonication) by LCMS/MS; type: physicochemical
[5] = Concentration required to kill 50% HepG2 cells as detected by MTT staining; type: toxicity, cell-based; conditions: homo sapiens, read-out: TC50 (the source's name)
[6] = Mean oral bioavailability in Swiss albino male mice at […] per compound (administered in a mixture of 5 compounds to 3 mice) assessed by LCMS/MS.; note: dose 2.5 mg/kg; type: ADME, organism-based; conditions: male, Swiss albino, mouse, in vivo, read-out: Bioavailability
[7] = Mean AUC inf in Swiss albino male mice at 1 mg/kg per compound (administered iv in a mixture of 5 compounds to 3 mice) assessed by LCMS/MS.; type: ADME, organism-based; conditions: male, Swiss albino, mouse, in vivo
Summary of the method: (§1)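 Male Swiss albino mice (~30 g), 3 per experiment, mostly dosed as mixtures of 5 compounds iv via the lateral tail vein. Vehicle: 10% DMSO/90% 50 mM Na2HPO4 with 0.5% Tween-80. Blood sampled at 5, 15, 30 min and 1, 2, 4, 8, 24 h. Plasma stored at −20 °C and quantified by LC-MS after acetonitrile precipitation.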

[8] = Mean observed clearance in Swiss albino male mice at 1 mg/kg per compound (administered iv in a mixture of 5 compounds to 3 mice) assessed by LCMS/MS.; type: ADME, organism-based; conditions: male, Swiss albino, mouse, in vivo, read-out: Clearance (converted); summary of the method: as §1
[9] = Mean volume of distribution at steady state in Swiss albino male mice at 1 mg/kg per compound (administered iv in a mixture of 5 compounds to 3 mice) assessed by LCMS/MS.; type: ADME, organism-based; conditions: mouse, in vivo, read-out: Volume
Summary of the method: (§2)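 Male Swiss albino mice (~30 g), 3 per experiment, mostly dosed as mixtures of 5 compounds iv via the lateral tail vein. Vehicle: 10% DMSO/90% 50 mM Na2HPO4 with 0.5% Tween-80. Plasma stored at −20 °C and quantified by LC-MS after acetonitrile precipitation.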

[10] = Mean half-life in Swiss albino male mice at 1 mg/kg per compound (administered iv in a mixture of 5 compounds to 3 mice) assessed by LCMS/MS.; type: ADME, organism-based; conditions: mouse, in vivo; summary of the method: as §2
[11] = Mean plasma concentration at 24h in Swiss albino male mice at […] per compound (administered orally in a mixture of 5 compounds to 3 mice) assessed by LCMS/MS.; type: ADME, organism-based; conditions: mouse, po
[12] = Mean plasma concentration at 4h in Swiss albino male mice at […] per compound (administered orally in a mixture of 5 compounds to 3 mice) assessed by LCMS/MS.; type: ADME, organism-based; conditions: mouse, po
[13] = Mean time to peak plasma concentration in Swiss albino male mice at […] per compound (administered orally in a mixture of 5 compounds to 3 mice) assessed by LCMS/MS.; type: ADME, organism-based; conditions: mouse, po
[14] = Plasma protein binding determined at 10uM by LC-MS/MS.; type: ADME, cell-free; conditions: mouse
Summary of the method: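 Equilibrium dialysis of plasma spiked at 10 µM (0.1% DMSO) against PBS pH 7.4, 6 h at 37 °C, duplicates. Both chambers analysed by LC-MS/MS after acetonitrile precipitation. % free = buffer/plasma area ratio; recovery also calculated.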

[15] = Partition coefficient of compound between n-octanol and PBS (pH7.4); type: physicochemical; conditions: octanol/water, pH 7.4
Summary of the method: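 Shake-flask method using octanol and PBS pH 7.4, each pre-saturated with the other. Compound was shaken 2 h at 850 rpm, 25 °C, then the phases were separated by centrifugation and both layers diluted and analysed by LC-MS/MS. LogD = log(octanol AUC × relative dilution / buffer AUC).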

[16] = Percentage of parent compound remaining after incubation for 30 minutes with cyropreserved mouse hepatocytes at a concentration of 1uM compound and […], determined by LCMS; type: ADME, tissue-based, Hepatocyte; conditions: cryopreserved mouse hepatocytes, read-out: Stability
Summary of the method: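 Compound was incubated at 1 µM final (2 µM working solution mixed 1:1 with hepatocyte suspension) in supplemented KHB pH 7.4. Conditions: 37 °C, 5% CO2, gentle mixing, duplicates. Reaction quenched with ice-cold acetonitrile containing standard; analysed by LC-MS/MS. % remaining = AUC at t / AUC at T0.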

CCOc1cccc(-c2cn3c(-c4ccc(OC)cc4)cnc3cn2)c1
EC50 [1]: 12.1 µM | EC50 [2]: 11 µM | CC50 [3]: 37.7 µM

Cc1nc2cnc(-c3cccc(C(C)C)c3)cn2c1-c1ccc(O)cc1
solubility kinetic at 24 h [4]: 1.19 µM (≈ 0.409 µg/mL) | EC50 [1]: < 0.43 µM | EC50 [2]: < 0.421 µM | CC50 [3]: > 50 µM | CC50 [5]: > 11.5 µM

CC(C)c1cccc(-c2cn3c(-c4ccc(O)c(F)c4)cnc3cn2)c1
EC50 [1]: 0.823 µM | EC50 [2]: 1.32 µM | CC50 [3]: > 50 µM | CC50 [5]: > 30 µM

Cc1nc2cnc(-c3cccc(C(F)(F)F)c3)cn2c1-c1c(F)cc(O)cc1F
bioavailability [6]: 4% | AUC(0-inf) [7]: 99.6 ng·h/mL | clearance [8]: 86 mL/min/kg | Vd [9]: 1.8 L/kg | half-life [10]: 27.5 min | concentration at 24 h [11]: 0.1 ng/mL | concentration at 4 h [12]: 2.67 ng/mL | Tmax [13]: 15 min | Binding [14]: 99.88% | Lipophilicity [15]: 3.81 = | remaining at 0.5 h, 1 µM [16]: 42.3% | solubility kinetic at 24 h [4]: 1.73 µM (≈ 0.701 µg/mL) | EC50 [2]: 0.172 µM | CC50 [5]: 8.4 µM

COc1ccc(-c2cnc3cnc(-c4cccc(OC(C)C)c4)cn23)cc1OC
EC50 [1]: 5.56 µM | EC50 [2]: 9.51 µM | CC50 [3]: 28.7 µM

Oc1ccc(-c2cnn3ccc(-c4cccc(C(F)(F)F)c4)cc23)c(F)c1
bioavailability [6]: 0% | AUC(0-inf) [7]: 52.7 ng·h/mL | clearance [8]: 158 mL/min/kg | Vd [9]: 2.85 L/kg | half-life [10]: 25 min | concentration at 24 h [11]: 0.1 ng/mL | concentration at 4 h [12]: 0.1 ng/mL | Tmax [13]: 15 min | Binding [14]: 100% | Lipophilicity [15]: 4.27 = | remaining at 0.5 h, 1 µM [16]: 50.9% | solubility kinetic at 24 h [4]: 1.42 µM (≈ 0.529 µg/mL) | EC50 [2]: 2.65 µM

CC(C)Oc1cccc(-c2cn3c(-c4ccc5[nH]ncc5c4)cnc3cn2)c1
EC50 [1]: 7.19 µM | EC50 [2]: 7.5 µM | CC50 [3]: 22.2 µM

CC(C)c1cccc(-c2cn3c(-c4ccc(O)cc4F)cnc3cn2)c1
solubility kinetic at 24 h [4]: 1.23 µM (≈ 0.427 µg/mL) | EC50 [1]: 0.262 µM | EC50 [2]: 0.636 µM | CC50 [3]: 11.1 µM | CC50 [5]: > 11.1 µM

CCc1nc2cnc(-c3cccc(C(F)(F)F)c3)cn2c1-c1ccc(OC)c(O)c1
Lipophilicity [15]: 3.97 = | solubility kinetic at 24 h [4]: 0.672 µM (≈ 0.278 µg/mL) | EC50 [1]: < 0.133 µM | EC50 [2]: 0.0829 µM | CC50 [3]: > 50 µM | CC50 [5]: > 30 µM

CCc1cccc(-c2cn3c(-c4ccc(OC)c(OC)c4)cnc3cn2)c1
EC50 [1]: 1.06 µM | EC50 [2]: 2.79 µM | CC50 [3]: 29.9 µM

COc1cc(-c2cnc3cnc(-c4cccc(C(C)C)c4)cn23)ccc1O
Lipophilicity [15]: 4.75 = | EC50 [1]: 1.41 µM | EC50 [2]: 1.63 µM | CC50 [3]: > 50 µM | CC50 [5]: 26 µM

COc1ccc(-c2cnc3cnc(-c4cccc(OC)c4)cn23)cc1
EC50 [1]: 6.75 µM | EC50 [2]: 12.6 µM | CC50 [3]: > 49.9 µM

Oc1ccc(-c2cnc3ccc(-c4cccc(C(F)(F)F)c4)nn23)c(F)c1
EC50 [1]: > 25 µM | EC50 [2]: > 25 µM | CC50 [3]: > 50 µM

COc1ccc(-c2nnc3ccc(-c4cccc(C(C)C)c4)cn23)cc1
Lipophilicity [15]: 4.71 = | EC50 [2]: 24.2 µM | CC50 [3]: 40.8 µM

CC(C)c1nc2cnc(-c3cccc(C(F)(F)F)c3)cn2c1-c1ccc(OP(=O)(O)O)cc1F
bioavailability [6]: 5.44% | AUC(0-inf) [7]: 131 ng·h/mL | clearance [8]: 69 mL/min/kg | Vd [9]: 1.26 L/kg | half-life [10]: 31.7 min | concentration at 24 h [11]: 0.1 ng/mL | concentration at 4 h [12]: 5.46 ng/mL | Tmax [13]: 15 min | Binding [14]: 96.805% | Lipophilicity [15]: 0.075 = | remaining at 0.5 h, 1 µM [16]: 39.6% | solubility kinetic at 24 h [4]: 204 µM (≈ 101 µg/mL) | EC50 [1]: < 0.0488 µM | EC50 [2]: 0.127 µM | CC50 [5]: 9.2 µM

COc1ccc(-c2cnc3cnc(-c4cccc(C(C)C)c4)cn23)cc1
Lipophilicity [15]: 5.36 = | EC50 [1]: 1.85 µM | EC50 [2]: 2.43 µM | CC50 [3]: 9.04 µM

COc1ccc(-c2c(C)nn3cnc(-c4cccc(C(F)(F)F)c4)cc23)cc1O
AUC(0-inf) [7]: 43.2 ng·h/mL | clearance [8]: 195 mL/min/kg | Vd [9]: 3.18 L/kg | half-life [10]: 14.4 min | concentration at 24 h [11]: 0.1 ng/mL | concentration at 4 h [12]: 0.1 ng/mL | Binding [14]: 99.935% | Lipophilicity [15]: 3.73 = | remaining at 0.5 h, 1 µM [16]: 45.1% | solubility kinetic at 24 h [4]: 29.8 µM (≈ 11.9 µg/mL) | EC50 [2]: 0.785 µM

Cc1nc2cnc(-c3cccc(C(F)(F)F)c3)cn2c1-c1ccc(O)cc1F
remaining at 0.5 h, 1 µM [16]: 31.5% | solubility kinetic at 24 h [4]: 3.49 µM (≈ 1.35 µg/mL) | EC50 [1]: 0.29 µM | EC50 [2]: < 0.614 µM | CC50 [3]: 18.7 µM

COc1ccc(-c2cnc3cnc(-c4cccc(Cl)c4)cn23)cc1
EC50 [1]: 12.2 µM | EC50 [2]: 13.1 µM | CC50 [3]: > 50 µM

COc1ccc(-c2cnc3ccc(-c4cccc(C(C)C)c4)nn23)cc1O
EC50 [1]: 5.59 µM | EC50 [2]: 8.26 µM | CC50 [3]: 11.3 µM | CC50 [5]: 9.24 µM

COc1ccc(-c2cnc3cnc(-c4cccc(OC(C)C)c4)cn23)c(OC)c1
EC50 [1]: 12.7 µM | EC50 [2]: 12.5 µM | CC50 [3]: > 48.9 µM

COc1ccc(-c2c(C(C)C)nc3cnc(-c4cccc(C(F)(F)F)c4)cn23)cc1OP(=O)(O)O
AUC(0-inf) [7]: 25 ng·h/mL | clearance [8]: 345 mL/min/kg | Vd [9]: 4.06 L/kg | half-life [10]: 22.6 min | concentration at 24 h [11]: 0.1 ng/mL | concentration at 4 h [12]: 0.1 ng/mL | Binding [14]: 96.79% | Lipophilicity [15]: 0.09 = | remaining at 0.5 h, 1 µM [16]: 51.1% | solubility kinetic at 24 h [4]: 209 µM (≈ 106 µg/mL) | EC50 [2]: 0.241 µM | CC50 [5]: 19.2 µM
